Measured values: the array DNA melting data of Ke et al. (doi:10.1101/2024.01.08.574731)

Experiments:
[1] = folding enthalpy; higher = less favourable; fluorescence melt of hairpins on a sequencing array, two-state fit; conditions: sodium 0.088 M
Procedure, shortened: (§1)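 Library hairpins on a sequenced MiSeq flow cell carried annealed Cy3 and quencher oligos, and their Cy3 fluorescence was imaged in 50 mM Na-HEPES pH 8.0 with 25 mM NaCl, in 2.5 °C steps up to 60 °C. Signals were normalised to Cy3 before quenching and to control constructs. Melting temperature and folding enthalpy were obtained from bootstrapped two-state fits, combined by inverse-variance weighting across four replicates, and the fitted temperatures were then raised by 9.35 °C to match UV melts.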

[2] = melting temperature; fluorescence melt of hairpins on a sequencing array, two-state fit, raised by 9.35 °C to match UV melts; conditions: sodium 0.088 M
Procedure, shortened: as §1

**Q.** Which folding enthalpy [1] does the source give for GTAGTGGGAAACTACTAC (((((.(....).))))) here?
**A.** -31.7 kcal/mol

**Q.** What about the Tm [2] of the same sequence?
**A.** 47.5 °C

**Q.** With GATCTCAAACGAGATC ((((((....)))))) as the sequence, how does the folding enthalpy [1] read?
**A.** -41.4 kcal/mol

**Q.** What about the Tm [2] of the same sequence?
**A.** 50.2 °C

**Q.** What does the source list for GTTCGAGGAAACTCGGAC ((.((((....)))).))?
**A.** folding enthalpy [1]: -40.9 kcal/mol; Tm [2]: 51.3 °C

**Q.** For GACTACGGAAACGTAGTC (((((((....))))))), which folding enthalpy [1] is on record?
**A.** -37.8 kcal/mol

**Q.** And the Tm [2]?
**A.** 61.4 °C

**Q.** For GGGCGCGAAAGCGTGCCC ((((((....)))..))), which folding enthalpy [1] is on record?
**A.** -19.1 kcal/mol

**Q.** And the Tm [2]?
**A.** 64.2 °C

**Q.** With GATAGCGAAAGCTCAATC ((((((....)))..))) as the sequence, how does the folding enthalpy [1] read?
**A.** -10.4 kcal/mol

**Q.** And the Tm [2]?
**A.** 21.7 °C

**Q.** With GGCATCGAAAGATCGCC ((((((....))).))) as the sequence, how does the folding enthalpy [1] read?
**A.** -24.4 kcal/mol

**Q.** What about the Tm [2] of the same sequence?
**A.** 50.4 °C

**Q.** Which results are given for GCGAATACGAAAGTACGC (((..(((....))))))?
**A.** folding enthalpy [1]: -25 kcal/mol; Tm [2]: 44.9 °C

**Q.** For GCGGTTACCGC ((((...)))), which folding enthalpy [1] is on record?
**A.** -28.8 kcal/mol

**Q.** What about the Tm [2] of the same sequence?
**A.** 59.2 °C

**Q.** Which results are given for GATCGACGCTCGATC ((((((...))))))?
**A.** folding enthalpy [1]: -41.3 kcal/mol; Tm [2]: 49.6 °C

**Q.** Which results are given for GGACCGGGAAACCGGCCC ((.((((....)))).))?
**A.** folding enthalpy [1]: -19.9 kcal/mol; Tm [2]: 57.9 °C

**Q.** Which results are given for GATCTTCGAAAGATC ((((((...))))))?
**A.** folding enthalpy [1]: -21.4 kcal/mol; Tm [2]: 39.9 °C

**Q.** With GATCGGTCGACCGATC ((((((....)))))) as the sequence, how does the folding enthalpy [1] read?
**A.** -49.7 kcal/mol

**Q.** And the Tm [2]?
**A.** 61.4 °C

**Q.** Which folding enthalpy [1] does the source give for GCCTCCGAAAGGAGCGGC ((((((....)))..))) here?
**A.** -15.6 kcal/mol

**Q.** And the Tm [2]?
**A.** 52.3 °C

**Q.** For GTGCTGGGAAACCGGTAC ((.(.((....)).).)), which folding enthalpy [1] is on record?
**A.** -33.1 kcal/mol

**Q.** And the Tm [2]?
**A.** 42.1 °C

**Q.** Which folding enthalpy [1] does the source give for CGACGGCGGAAACGCTCG (((..(((....)))))) here?
**A.** -15.4 kcal/mol

**Q.** What about the Tm [2] of the same sequence?
**A.** 38.3 °C

**Q.** Which results are given for GATCCCCATTGGGATC ((((((....))))))?
**A.** folding enthalpy [1]: -37.6 kcal/mol; Tm [2]: 59.6 °C

**Q.** For GCTTCTGCGAAAGCAAGC (((..(((....)))))), which folding enthalpy [1] is on record?
**A.** -9.99 kcal/mol

**Q.** And the Tm [2]?
**A.** 38.3 °C

**Q.** Which results are given for GGCTCCGCGAAAGCGGCC (((..(((....))))))?
**A.** folding enthalpy [1]: -8.55 kcal/mol; Tm [2]: 41.4 °C

**Q.** For GATCCCGGAAACAGGATC (((((.(....).))))), which folding enthalpy [1] is on record?
**A.** -28.8 kcal/mol

**Q.** And the Tm [2]?
**A.** 38.8 °C

**Q.** With GGCATCCGAAAGGAAGCC (((.(((....))).))) as the sequence, how does the folding enthalpy [1] read?
**A.** -42.9 kcal/mol

**Q.** And the Tm [2]?
**A.** 59.2 °C

**Q.** Which results are given for GGTCTTCGAAAGAAAACC (((.(((....))).)))?
**A.** folding enthalpy [1]: -25.7 kcal/mol; Tm [2]: 35.2 °C

**Q.** Which results are given for GACCCAACGAAAGTTGTC (((..(((....))))))?
**A.** folding enthalpy [1]: -10.5 kcal/mol; Tm [2]: 29 °C

**Q.** What does the source list for GGCTACGGAAACATAGCC (((((.(....).)))))?
**A.** folding enthalpy [1]: -28.8 kcal/mol; Tm [2]: 43.8 °C

**Q.** Which folding enthalpy [1] does the source give for GATCCAGCGGTGGATC ((((((....)))))) here?
**A.** -44.3 kcal/mol

**Q.** What about the Tm [2] of the same sequence?
**A.** 50.8 °C

**Q.** Which folding enthalpy [1] does the source give for GACCCGGGAAACCAGGCC (.((.((....)).)).) here?
**A.** -10.8 kcal/mol

**Q.** What about the Tm [2] of the same sequence?
**A.** 24.7 °C

**Q.** Which folding enthalpy [1] does the source give for GTCCCATCGAAAGATGAC (((..(((....)))))) here?
**A.** -12 kcal/mol

**Q.** What about the Tm [2] of the same sequence?
**A.** 25.9 °C

**Q.** Which folding enthalpy [1] does the source give for GCTATAGCGAAAGCTAGC (((..(((....)))))) here?
**A.** -18 kcal/mol

**Q.** What about the Tm [2] of the same sequence?
**A.** 44.6 °C

**Q.** Which folding enthalpy [1] does the source give for GTCGGCGAAAGCCTCGAC ((((((....)))..))) here?
**A.** -14.7 kcal/mol

**Q.** What about the Tm [2] of the same sequence?
**A.** 42.4 °C

**Q.** Which folding enthalpy [1] does the source give for GGGGTAGGAAACTATCCC (((.(((....))).))) here?
**A.** -38.4 kcal/mol

**Q.** And the Tm [2]?
**A.** 48.9 °C

**Q.** Which folding enthalpy [1] does the source give for GCACACGGAAACGCATGC (((..((....))..))) here?
**A.** -12.7 kcal/mol

**Q.** What about the Tm [2] of the same sequence?
**A.** 26.4 °C

**Q.** For GATCACCGCGTGATC ((((((...)))))), which folding enthalpy [1] is on record?
**A.** -35.6 kcal/mol

**Q.** And the Tm [2]?
**A.** 61.9 °C

**Q.** Which results are given for GATCACATTCGTGATC ((((((....))))))?
**A.** folding enthalpy [1]: -39.2 kcal/mol; Tm [2]: 59.4 °C

**Q.** Which results are given for GCGTTGCGAAAGCATGGC ((..(((....)))..))?
**A.** folding enthalpy [1]: -18.9 kcal/mol; Tm [2]: 42.9 °C

**Q.** Which folding enthalpy [1] does the source give for GATCCGGGTACGGATC ((((((....)))))) here?
**A.** -36 kcal/mol

**Q.** And the Tm [2]?
**A.** 67.9 °C

**Q.** For GGCCGATCGAAAGATGCC (((..(((....)))))), which folding enthalpy [1] is on record?
**A.** -25.1 kcal/mol

**Q.** What about the Tm [2] of the same sequence?
**A.** 38.9 °C

**Q.** With GGAGGAGGAAACTCCTCC (((((((....))))))) as the sequence, how does the folding enthalpy [1] read?
**A.** -40.3 kcal/mol

**Q.** And the Tm [2]?
**A.** 65.9 °C

**Q.** For GTTTCTCGAAAGAGAAC (((.(((....)))))), which folding enthalpy [1] is on record?
**A.** -17.1 kcal/mol

**Q.** And the Tm [2]?
**A.** 42.4 °C

**Q.** Which results are given for GTAGTTGGAAACAACTGC (.(((((....))))).)?
**A.** folding enthalpy [1]: -18 kcal/mol; Tm [2]: 47.6 °C

**Q.** Which results are given for GAGGCCGAAAGGCGGCTC ((((((....)))..)))?
**A.** folding enthalpy [1]: -12.8 kcal/mol; Tm [2]: 55.9 °C

**Q.** With GAGTCTGCGAAAGCACTC (((..(((....)))))) as the sequence, how does the folding enthalpy [1] read?
**A.** -14.8 kcal/mol

**Q.** And the Tm [2]?
**A.** 30.4 °C

**Q.** For GCGCCGCGAAAGCTGGGC ((.(.((....)).).)), which folding enthalpy [1] is on record?
**A.** -16.1 kcal/mol

**Q.** And the Tm [2]?
**A.** 57 °C

**Q.** With CGTACGCGGAAACGCACG (((..(((....)))))) as the sequence, how does the folding enthalpy [1] read?
**A.** -13.5 kcal/mol

**Q.** What about the Tm [2] of the same sequence?
**A.** 40.7 °C

**Q.** Which folding enthalpy [1] does the source give for GGTAACGAAAGTTAACC ((((((....))).))) here?
**A.** -18.2 kcal/mol

**Q.** And the Tm [2]?
**A.** 45.3 °C

**Q.** With GGACACGAAAGTGTATCC ((((((....)))..))) as the sequence, how does the folding enthalpy [1] read?
**A.** -10.9 kcal/mol

**Q.** And the Tm [2]?
**A.** 36.1 °C

**Q.** With GTTTCAACGAAAGTTAAC (((..(((....)))))) as the sequence, how does the folding enthalpy [1] read?
**A.** -15.8 kcal/mol

**Q.** What about the Tm [2] of the same sequence?
**A.** 35.5 °C
